The results in this text go back to ChEMBL document CHEMBL1152760, “Synthesis and bioevaluation of omega-N-amino analogs of B13” (Bioorg Med Chem, 2009).

As a reminder, the IC50 is the concentration needed to halve the response being measured. Usually inhibition stands for the relative decrease from the control value, in per cent.

For assay [1], the system named is MCF7. Description: Decrease in endogenous sphingosine level in human MCF7 cells at 10 uM after 2 hrs by LC/MS analysis relative to control. The class given is functional. More on the design: scale not given: the % may be the effect or the level left. In a few lines: (§1)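 MCF7 cells treated with 10μM compound for 2 h. Endogenous ceramide species and sphingosine were measured in a Bligh & Dyer lipid extract and normalized to phospholipid phosphate (pmol/nmol Pi). Results are given as % of control, each dose in duplicate.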

In assay [2] the test system is MCF7. Description: Increase in endogenous C14-ceramide level in human MCF7 cells at 10 uM after 2 hrs by LC/MS analysis relative to control. The format is functional. The method, boiled down:
as §1

Assay [3] deals with MCF7. Briefly: Increase in endogenous C16-ceramide level in human MCF7 cells at 10 uM after 2 hrs by LC/MS analysis relative to control. The class given is functional. The method, boiled down: as §1
Assay [4] has as its system MCF7. Description: Cytotoxicity against human MCF7 cells after 48 hrs by MTT assay. The class given is functional, cell-based. The following applies: for IC50: MCF7, 48 h. In a few lines: (§2)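 MCF7 cells (RPMI 1640, 10% FBS) seeded at 5 × 10^3 per well and left overnight to attach. Compounds in DMSO (<0.1%) added at 0.78–100 μM for 48 h (or 72 h), then MTT read-out. Viability is Ad/Ac × 100 against untreated controls, with 5 replicates per dose and two independent experiments. IC50 is the concentration giving 50% growth inhibition.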
In general terms: Tetrazolium dyes change colour on reduction, which living cells bring about.

The test system of assay [5] is MCF7. Description: Increase in endogenous total ceramide level in human MCF7 cells at 10 uM after 2 hrs by LC/MS analysis relative to control. The class given is functional. In a few lines: as §1
Assay [6] concerns MCF7. Briefly: Induction of lysosomal destabilization in human MCF7 cells assessed as reduction in stability at 10 uM after 1 to 5 hrs by FACS. The class given is functional. Also on record: scale not given: the % may be the effect or the level left. The method, boiled down:
(§3)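 MCF7 cells seeded at 5 × 10^5 per well overnight, then moved to fresh 2% FBS medium with compound in DMSO or DMSO alone at 37°C for 1 and 5 h. 200nM LysoTracker Red was added for 30 min, and cells were trypsinized, washed and analysed by FACS (564–606nm, ≥10,000 events). A fall in fluorescence indicates a rise in lysosomal pH. Triplicates, reported as % control.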
(In general: In flow cytometry, cells or beads pass a laser one at a time.)

For assay [7], the system named is MCF7. Briefly: Increase in endogenous C18-ceramide level in human MCF7 cells at 10 uM after 2 hrs by LC/MS analysis relative to control. The format is functional. In a few lines: as §1
Assay [8] deals with MCF7. Briefly: Induction of apoptosis in human MCF7 cells at 5 uM after 24 hrs. The class given is functional, cell-based. The following applies: MCF7, 24 h.
In assay [9] the target is T1, Acid ceramidase (Homo sapiens) (UniProt Q13510).
T1 sequence (whole entry): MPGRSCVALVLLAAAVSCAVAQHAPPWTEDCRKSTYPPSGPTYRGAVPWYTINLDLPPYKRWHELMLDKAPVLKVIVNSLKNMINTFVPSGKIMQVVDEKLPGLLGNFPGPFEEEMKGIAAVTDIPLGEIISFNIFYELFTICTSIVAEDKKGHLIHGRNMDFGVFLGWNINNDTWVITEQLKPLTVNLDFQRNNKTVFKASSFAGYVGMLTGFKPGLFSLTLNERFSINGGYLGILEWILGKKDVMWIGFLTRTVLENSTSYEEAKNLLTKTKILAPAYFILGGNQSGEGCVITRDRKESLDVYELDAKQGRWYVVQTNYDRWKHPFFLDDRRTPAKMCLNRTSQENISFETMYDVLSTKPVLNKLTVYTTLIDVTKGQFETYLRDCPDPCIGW
Briefly: Inhibition of acid ceramidase in human MCF7 cells at 10 uM after 2 hrs by scintillation counting. The class given is cell-based. The method, boiled down: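 MCF7 cells were treated with 10μM compound for 2 h, scraped and lysed in acidic buffer. Acid ceramidase activity in the lysate was assayed with [3H]C16-ceramide at pH about 4.2, 37°C for 1 h, counting released [3H]palmitic acid. Duplicates, reported as % control.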

Assay [10] concerns the target T1, Acid ceramidase (Homo sapiens). Description: Inhibition of acid ceramidase in human MCF7 cell lysate at 50 uM by scintillation counting. The class given is cell-free. In a few lines: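 MCF7 lysate prepared in pH 4.5 acetate buffer (5mM MgCl2, 1mM EDTA, 0.5% Triton X-100) served as the enzyme source. Substrate was [3H]C16-ceramide in Triton/cholate, dried down with compound from ethanol stock. The reaction was run at final pH about 4.2 and 37°C for 1 h, then stopped with Dole's reagent. Released [3H]palmitic acid was counted by scintillation. Duplicates, reported as % control.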

The test system of assay [11] is MCF7. Briefly: Cytotoxicity against human MCF7 cells after 72 hrs by MTT assay. The class given is functional, cell-based. The conditions noted are these: MCF7, 72 h. In a few lines:
as §2

For assay [12], the system named is MCF7. Description: Induction of apoptosis in human MCF7 cells assessed as increase in caspase 3/7 activity at 10 uM after 24 hrs. The class given is functional. The method, boiled down:
(§4)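 MCF7 cells seeded at 5 × 10^3 per well overnight, then given vehicle or compound at the indicated concentrations. After 8 h and 24 h, caspase 3/7 activity was measured with the Apo-ONE homogeneous kit (fluorescence, ex 485/em 520 nm). Data are mean ±SD.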

Assay [13] relates to MCF7. Briefly: Induction of lysosomal destabilization in human MCF7 cells assessed as reduction in stability at 10 uM after 5 hrs by FACS. The class given is functional, cell-based. The method, boiled down:
as §3

For assay [14], the system named is MCF7. Description: Induction of lysosomal destabilization in human MCF7 cells assessed as reduction in stability at 10 uM after 1 hr by FACS. The format is functional. Also on record: scale not given: the % may be the effect or the level left. In a few lines:
as §3

The test system of assay [15] is MCF7. Description: Induction of apoptosis in human MCF7 cells assessed as increase in caspase 3/7 activity after 24 hrs. The class given is functional, cell-based. The method, boiled down:
as §4

In assay [16] the test system is MCF7. Briefly: Increase in endogenous C24:1-ceramide level in human MCF7 cells at 10 uM after 2 hrs by LC/MS analysis relative to control. The format is functional. The method, boiled down:
as §1

Assay [17] deals with MCF7. Briefly: Increase in endogenous C24-ceramide level in human MCF7 cells at 10 uM after 2 hrs by LC/MS analysis relative to control. The format is functional. In a few lines: as §1
Assay [18] has as its system MCF7. Description: Increase in endogenous sphingosine level in human MCF7 cells at 10 uM after 2 hrs by LC/MS analysis relative to control. The class given is functional. The method, boiled down: as §1

Activity calls are given as the source filed them. The calls are words filed in the database; no cut-off is given here.

Regarding `O=C(CCCCCCCCCCCn1ccnc1)N[C@H](CO)[C@H](O)c1ccc([N+](=O)[O-])cc1`, the Activity was 50% in the assay on MCF7 [1]; 200% with MCF7 [2]; 120% in the assay on MCF7 [3]; “Dose-dependent effect” in the assay with MCF7 [4]; 98% in the assay with MCF7 [5]. The compound also came in with an IC50 in the assay on MCF7 [4] of 14.8 µM.

As for `CCCCCCCCCCCCCCN[C@H](CO)[C@H](O)c1ccc([N+](=O)[O-])cc1.Cl`, the Activity in the assay with MCF7 [6] is 90%; in the assay with MCF7 [1], 30%; in the assay with MCF7 [2], 220%; in the assay on MCF7 [3] it was 200%; in the assay with MCF7 [4], “Dose-dependent effect”; in the assay on MCF7 [7], 160%. Moreover, the IC50 worked out at 4.29 µM in the assay on MCF7 [4] and 5 µM with MCF7 [8]. The compound further came in with an inhibition in assay [9] of 35%.

`O=C(CCCCCCCCCCCN1CCOCC1)N[C@H](CO)[C@H](O)c1ccc([N+](=O)[O-])cc1`: in assay [10], the inhibition came out at 5%. For the same compound, the Activity is 50% in the assay with MCF7 [1]; 200% in the assay with MCF7 [2]; 120% in the assay with MCF7 [3]; “Dose-dependent effect” in the assay on MCF7 [4]; 98% in the assay on MCF7 [5]. In the assay with MCF7 [4], the IC50 came out at 49.9 µM.

In the case of `CNCCCCCCCCCCCC(=O)N[C@H](CO)[C@H](O)c1ccc([N+](=O)[O-])cc1`, the Activity was 50% in the assay on MCF7 [1]; 200% with MCF7 [2]; 120% in the assay on MCF7 [3]; “Dose-dependent effect” in the assay with MCF7 [4]; 98% in the assay on MCF7 [5]. This compound also returned an IC50 in the assay on MCF7 [4] of 15.5 µM.

In the case of `CCCCCCCCNCCCCCC(=O)N[C@H](CO)[C@H](O)c1ccc([N+](=O)[O-])cc1`, the inhibition in assay [10] turned out to be 5%. The Activity with MCF7 [1] is 50%; in the assay with MCF7 [2], 200%; with MCF7 [3], 120%; in the assay on MCF7 [4], “Dose-dependent effect”; with MCF7 [5], 98%. In the assay with MCF7 [4], this compound had an IC50 of 12.1 µM.

As to `CN(C)CCCCCCCCCCCC(=O)N[C@H](CO)[C@H](O)c1ccc([N+](=O)[O-])cc1`, the inhibition in [10] is 55%; in [9], 65%. The values for the concentration for half-maximal inhibition (IC50) in the assay on MCF7 [11] and with MCF7 [4] were 7.2 µM and 10.2 µM, respectively. The Activity is 50% with MCF7 [1]; 300% in the assay with MCF7 [2]; 143% in the assay on MCF7 [3]; “Dose-dependent effect” in the assay on MCF7 [4]; 175% with MCF7 [12]; 10% in the assay on MCF7 [14]. Also, the Activity result in the assay on MCF7 [15] is “Dose-dependent effect”. For the same compound, in the assay on MCF7 [13], the outcome was inactive.

Consider `NCCCCCCCCCCCC(=O)N[C@H](CO)[C@H](O)c1ccc([N+](=O)[O-])cc1`, for which the Activity in the assay with MCF7 [1] was 50%; in the assay on MCF7 [2], 200%; with MCF7 [3] it was 120%; in the assay with MCF7 [4] it was “Dose-dependent effect”; in the assay on MCF7 [5], 98%. In the assay with MCF7 [4], this compound gave a half-maximal inhibitory concentration (IC50) of 6.43 µM.

`CCCCCCCCCCCCCC(=O)N[C@H](CO)[C@H](O)c1ccc([N+](=O)[O-])cc1`: the result (in the assay on MCF7 [6]; in [9]) was inactive. The inhibition in assay [10] was found to be 90%. Further, the Activity in the assay with MCF7 [16] was 135%; with MCF7 [2], 135%; in the assay on MCF7 [3] it was 135%; with MCF7 [4], “Dose-dependent effect”; in the assay on MCF7 [7] it was 135%; with MCF7 [17], 135%. Moreover, the Activity in the assay with MCF7 [18] stood at 140%. In the assay on MCF7 [4], it took 19.6 µM to reach half-maximal inhibition (IC50).
